Source: ChEMBL document CHEMBL1136857, “1-Malonyl-1,4-dihydropyridine as a novel carrier for specific delivery of drugs to the brain” (Bioorg Med Chem, 2009)

Columns and labels:
Mus musculus [1] = assay: Antidepressant activity against Swiss-Webster mouse assessed as reduction in duration of immobility at 10 mg/kg, ip after 1 hr by tail suspension behavioral despair test relative to control; assay type: functional; parameters: scale not given: the % may be the effect or the level left; details: route intraperitoneal
Method in brief: (§1)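 Mice dosed ip at 10 mg/kg in 0.5% w/v CMC in water (0.5 mL per 100 g body weight); controls got CMC alone; imipramine 10 mg/kg as reference. One hour later mice were hung by the tail from a shelf edge 80 cm above the floor, taped about 1 cm from the tail tip. Immobility (passive, completely motionless hanging) timed over 6 min; mean ± S.E.M., % deviation from control.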

Mus musculus [2] = assay: Antidepressant activity against Swiss-Webster mouse at 10 mg/kg, ip after 1 hr by tail suspension behavioral despair test relative to imipramine; assay type: functional; details: route intraperitoneal; method in brief: as §1
[3] = Chemical stability in ferricyanide solution assessed as rate of oxidation by UV spectroscopy; assay type: physicochemical
[4] = Chemical stability in 30% hydrogen peroxide assessed as rate of oxidation by UV spectroscopy; assay type: physicochemical
[5] = Stability in phosphate buffer at pH 7.4 after 4 days by HPLC; assay type: physicochemical
Method in brief: (§2)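 Dihydropyridine carrier at 2 × 10^-1 mmol in 0.2 M phosphate buffer (pH 7.4 or 5.8) at room temperature (32 °C), followed for 4 days by HPLC for the parent and its oxidation or degradation products. Pseudo-first-order disappearance constant from linear regression of ln peak area against time; t1/2 calculated; n = 4.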

[6] = Stability in phosphate buffer at pH 5.8 after 4 days by HPLC; assay type: physicochemical; method in brief: as §2
[7] = Stability in mouse plasma assessed as rate of oxidation by HPLC; assay type: ADME, cell-free
Method in brief: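 Heparinized mouse blood spun 4000 rpm for 20 min; plasma diluted to 80% with phosphate buffer (0.11 mol, pH 7.4) and prewarmed at 37 °C. Methanolic dihydro compound added; kept at 37 °C. Aliquots at 1, 2, 4, 8, 16, 32 and 64 min quenched in ice-cold methanol, frozen at −80 °C, centrifuged, filtered and run on HPLC. K_disapp and t1/2 from linear regression of ln peak area vs time; n = 4.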

[8] = Stability in Swiss-Webster mouse brain homogenate assessed as rate of oxidation by HPLC; assay type: ADME, tissue-based
Method in brief: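 Brains from ten adult male Swiss-Webster mice were washed in ice-cold saline and homogenized in ice-cold isotonic phosphate buffer (0.2 mol, pH 7.4) to give 20% homogenate, then prewarmed 5 min at 37 °C. Methanolic dihydro compound added; held at 37 °C. Samples taken at 1–64 min into ice-cold methanol, frozen at −80 °C, then analysed by HPLC. Pseudo-first-order K and t1/2 from ln peak area vs time; n = 4.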

Brain = assay: Drug level in Sprague-Dawley rat brain at 20 mg/kg, iv; assay type: ADME, organism-based; parameters: dose 20 mg/kg, route intravenous; details: in vivo
Method in brief: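 Male Sprague-Dawley rats received a freshly prepared DMF solution (25 mg/mL) via the external jugular vein at 20 mg/kg. Animals sacrificed at 10, 20 and 45 min. Whole brain homogenized in water plus 5% DMF in acetonitrile, then centrifuged; blood precipitated in acetonitrile. Supernatants filtered and the quaternary acid quantified by HPLC against recovery spikes of quaternary salt into blank rat brain and blood.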

Row | Structure (SMILES) | Activity (Mus musculus [1]) [%] | Activity (Mus musculus [2]) [%] | half-life [3] [min] | half-life [4] [min] | half-life [5] [min] | half-life [6] [min] | half-life [7] [min] | half-life [8] [min] | Drug uptake (Brain) [µg/g]
1 | CCOC(=O)C(C(=O)O)[n+]1ccc(C(=O)N/N=C/c2ccccc2O)cc1.[Br-] (stereo not given) | 30.34 | 78.8 |  |  |  |  |  |  | 
2 | CCOC(=O)C(C(=O)O)[n+]1ccc(C(=O)N/N=C/c2ccccc2Cl)cc1.[Br-] (stereo not given) | 31.42 | 79.6 |  |  |  |  |  |  | 
3 | CCOC(=O)C(C(=O)O)N1C=CCC(C(=O)N/N=C/c2ccc(OC)cc2)=C1 (stereo not given) |  |  | 2.1 | 3.35 | 260 | 196 | 21.8 | 10.1 | 
4 | CN1C=CC(C(=O)N/N=C/c2ccccc2Cl)C=C1 |  |  | 3.3 | 6.3 |  |  |  |  | 
5 | CN(C)c1ccc(/C=N/NC(=O)C2C=CN(C(C(=O)O)C(=O)O)C=C2)cc1 | 54.95 |  | 1.14 | 3.15 | 248 | 169 | 18.9 | 9.58 | 29.17
6 | CCOC(=O)C(C(=O)O)N1C=CC(C(=O)N/N=C/c2ccccc2O)C=C1 (stereo not given) | 36.7 | 92.8 | 2.48 | 4.08 |  |  |  |  | 
7 | CCOC(=O)C(C(=O)O)N1C=CC(C(=O)N/N=C/c2ccccc2Cl)C=C1 (stereo not given) | 40.9 | 86.7 | 3.01 | 5.3 | 402 | 252 | 23.3 | 10.7 | 23.23
8 | CN(C)c1ccc(/C=N/NC(=O)c2cc[n+](C(C(=O)O)C(=O)O)cc2)cc1.[Br-] | 50.75 |  |  |  |  |  |  |  | 
9 | CCOC(=O)C(C(=O)O)N1C=CCC(C(=O)N/N=C/c2ccccc2O)=C1 (stereo not given) | 64.55 |  | 2.17 | 3.85 |  |  |  |  | 
10 | CCOC(=O)C(C(=O)O)[n+]1cccc(C(=O)N/N=C/c2ccccc2O)c1.[Br-] (stereo not given) | 39.15 | 90.2 |  |  |  |  |  |  | 
11 | CN(C)CCCN1c2ccccc2CCc2ccccc21 [IMIPRAMINE] | 45.14 |  |  |  |  |  |  |  | 
